Data as given in ChEMBL document CHEMBL5678806, “NMS-P937, an orally available, specific small-molecule polo-like kinase 1 inhibitor with antitumor activity in solid and hematologic malignancies” (Mol Cancer Ther, 2012).
The source made the active and inactive calls. The rule behind the calls is not given here.

What was measured:
A2780 = experiment: Induction of mitosis in human A2780 cells at 0.0001 to 100 uM incubated for upto 24 hrs followed by compound washout by cell titer glow assay; type: functional, cell-based; conditions: dose 0.0001-100 µM
[1] = Antiproliferative activity against human LUDLU-1 cells assessed as inhibition of cell growth incubated for 72 hrs by cell-titer glo assay; type: functional, cell-based; conditions: LUDLU-1, 72 h
Method in brief: (§1)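 Cells seeded at 10,000–30,000/cm² (adherent) or 100,000/mL (nonadherent) in medium with 10% fetal calf serum; after 24 h, treated in duplicate with serial dilutions for 72 h. Viable cell number read by CellTiter-Glo luminescence; IC50 from sigmoidal fit; at least two independent experiments.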

[2] = target: Homeodomain-interacting protein kinase 1 (Homo sapiens) (UniProt Q86Z02); experiment: Inhibition of N-terminal 6His-tagged recombinant human HIPK1 (158 to 555 residues) expressed in baculovirus infected Sf21 cells assessed as residual activity at 1 uM relative to control
[3] = target: Mitogen-activated protein kinase 13 (Homo sapiens) (UniProt O15264); experiment: Inhibition of recombinant GST-tagged fusion protein fused to full length human SAPK4 expressed in E. coli assessed as residual activity at 0.1 uM relative to control
Chain of Mitogen-activated protein kinase 13 (Homo sapiens) (O15264 whole entry, the tested form may be a part): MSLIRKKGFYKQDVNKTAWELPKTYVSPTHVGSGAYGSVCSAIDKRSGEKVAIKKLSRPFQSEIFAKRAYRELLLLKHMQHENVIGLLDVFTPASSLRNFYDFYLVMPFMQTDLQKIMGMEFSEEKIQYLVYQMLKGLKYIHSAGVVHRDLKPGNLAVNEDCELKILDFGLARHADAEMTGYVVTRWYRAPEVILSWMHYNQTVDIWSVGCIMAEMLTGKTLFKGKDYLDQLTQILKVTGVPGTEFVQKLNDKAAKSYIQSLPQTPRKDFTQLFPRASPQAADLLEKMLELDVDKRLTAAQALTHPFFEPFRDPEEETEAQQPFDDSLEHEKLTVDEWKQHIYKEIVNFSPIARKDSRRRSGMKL

[4] = Cmax in Sprague-Dawley rat at 10 mg/kg, po by LC-MS analysis; type: ADME, organism-based; conditions: in vivo
[5] = target: Maternal embryonic leucine zipper kinase (Homo sapiens) (UniProt Q14680); experiment: Inhibition of N-terminal GST-tagged recombinant human MELK (1 to 340 residues) expressed in baculovirus infected Sf21 cells assessed as residual activity at 1 uM relative to control
Chain of Maternal embryonic leucine zipper kinase (Homo sapiens) (Q14680 whole entry, looked up, the tested form may be a part): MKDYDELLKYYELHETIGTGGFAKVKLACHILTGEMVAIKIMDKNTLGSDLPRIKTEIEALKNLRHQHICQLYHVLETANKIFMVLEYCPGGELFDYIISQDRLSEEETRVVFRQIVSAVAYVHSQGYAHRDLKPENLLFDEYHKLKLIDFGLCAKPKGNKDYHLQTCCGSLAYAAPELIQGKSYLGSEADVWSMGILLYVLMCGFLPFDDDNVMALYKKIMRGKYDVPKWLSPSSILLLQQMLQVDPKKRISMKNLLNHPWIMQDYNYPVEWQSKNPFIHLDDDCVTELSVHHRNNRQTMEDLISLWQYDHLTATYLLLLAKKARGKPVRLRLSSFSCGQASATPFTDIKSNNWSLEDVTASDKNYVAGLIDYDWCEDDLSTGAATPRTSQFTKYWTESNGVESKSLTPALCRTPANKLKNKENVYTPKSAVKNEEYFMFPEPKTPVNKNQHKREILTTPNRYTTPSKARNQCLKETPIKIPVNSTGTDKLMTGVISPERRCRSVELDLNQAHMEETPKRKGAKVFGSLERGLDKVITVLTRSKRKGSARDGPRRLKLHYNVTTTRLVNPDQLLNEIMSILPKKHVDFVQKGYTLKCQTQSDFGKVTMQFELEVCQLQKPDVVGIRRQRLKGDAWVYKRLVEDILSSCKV

[6] = Half-life in Beagle dog at 5 mg/kg, iv by LC-MS analysis; type: ADME, organism-based, Canis lupus familiaris; conditions: in vivo
[7] = target: Dual specificity mitogen-activated protein kinase kinase 7 (Homo sapiens) (UniProt O14733); experiment: Inhibition of N-terminal GST-tagged recombinant human MKK7beta (2 to end residues) expressed in E. coli assessed as residual activity at 0.1 uM relative to control
Chain of Dual specificity mitogen-activated protein kinase kinase 7 (Homo sapiens) (O14733 whole entry): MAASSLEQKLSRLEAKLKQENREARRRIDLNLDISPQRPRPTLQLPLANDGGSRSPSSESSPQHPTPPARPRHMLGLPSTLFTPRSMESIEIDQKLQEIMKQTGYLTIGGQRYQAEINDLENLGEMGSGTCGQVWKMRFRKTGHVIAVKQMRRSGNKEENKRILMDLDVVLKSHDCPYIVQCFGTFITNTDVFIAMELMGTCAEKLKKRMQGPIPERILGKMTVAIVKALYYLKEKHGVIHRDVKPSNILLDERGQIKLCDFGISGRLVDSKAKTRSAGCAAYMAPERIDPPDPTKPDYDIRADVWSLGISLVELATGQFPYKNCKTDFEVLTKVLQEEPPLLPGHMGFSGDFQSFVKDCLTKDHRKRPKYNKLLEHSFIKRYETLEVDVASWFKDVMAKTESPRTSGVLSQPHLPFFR

U-87 MG = experiment: Antiproliferative activity against human U-87 MG cells assessed as inhibition of cell growth incubated for 72 hrs by cell-titer glo assay; type: functional, cell-based, U-87MG ATCC
MeWo = experiment: Antiproliferative activity against human MeWo cells assessed as inhibition of cell growth incubated for 72 hrs by cell-titer glo assay; type: functional, cell-based
Method in brief: (§2)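 Cells from ATCC or ECACC, kept in supplier-recommended medium with 1% penicillin-streptomycin at 37°C, 5% CO₂. Seeded at 10,000–30,000/cm² (adherent) or 100,000/mL (nonadherent) in medium with 10% fetal calf serum. Dosed after 24 h in duplicate with serial dilutions. Viable cells read by CellTiter-Glo 72 h later. IC50 from sigmoidal fit. At least two independent experiments.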

[8] = target: Mitogen-activated protein kinase 11 (Homo sapiens) (UniProt Q15759); experiment: Inhibition of N-terminal GST fusion protein corresponding to full-length human SAPK2b expressed in E. coli assessed as residual activity at 1 uM relative to control
[9] = target: Ribosomal protein S6 kinase alpha-3 (Homo sapiens) (UniProt P51812); experiment: Inhibition of N-terminal His6 tagged recombinant human full-length Rsk2 expressed in baculovirus infected Sf21 cells assessed as residual activity at 1 uM relative to control
Chain of Ribosomal protein S6 kinase alpha-3 (Homo sapiens) (P51812 whole entry): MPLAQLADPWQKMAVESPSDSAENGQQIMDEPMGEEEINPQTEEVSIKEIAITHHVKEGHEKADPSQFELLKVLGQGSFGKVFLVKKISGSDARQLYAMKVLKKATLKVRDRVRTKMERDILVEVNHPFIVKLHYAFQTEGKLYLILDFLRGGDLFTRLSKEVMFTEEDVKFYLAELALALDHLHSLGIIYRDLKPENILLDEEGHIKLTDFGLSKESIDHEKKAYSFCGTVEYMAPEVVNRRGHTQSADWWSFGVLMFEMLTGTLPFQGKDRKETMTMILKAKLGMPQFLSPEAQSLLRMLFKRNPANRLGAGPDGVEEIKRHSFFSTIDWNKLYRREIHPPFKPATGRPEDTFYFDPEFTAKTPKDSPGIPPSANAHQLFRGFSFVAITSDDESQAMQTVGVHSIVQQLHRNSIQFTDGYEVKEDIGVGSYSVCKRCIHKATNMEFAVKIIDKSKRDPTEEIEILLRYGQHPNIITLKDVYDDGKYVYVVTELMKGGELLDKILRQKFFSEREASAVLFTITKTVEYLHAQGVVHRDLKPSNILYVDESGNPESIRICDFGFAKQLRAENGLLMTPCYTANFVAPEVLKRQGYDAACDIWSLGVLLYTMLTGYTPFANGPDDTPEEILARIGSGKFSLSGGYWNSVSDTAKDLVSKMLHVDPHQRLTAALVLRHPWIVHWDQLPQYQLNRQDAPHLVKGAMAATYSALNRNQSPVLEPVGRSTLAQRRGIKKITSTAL

[10] = target: Angiopoietin-1 receptor (Homo sapiens) (UniProt Q02763); experiment: Inhibition of N-terminal His6-tagged recombinant human Tie2 (771 to end residues) expressed in baculovirus infected Sf21 cells assessed as residual activity at 1 uM relative to control
Chain of Angiopoietin-1 receptor (Homo sapiens) (Q02763 whole entry): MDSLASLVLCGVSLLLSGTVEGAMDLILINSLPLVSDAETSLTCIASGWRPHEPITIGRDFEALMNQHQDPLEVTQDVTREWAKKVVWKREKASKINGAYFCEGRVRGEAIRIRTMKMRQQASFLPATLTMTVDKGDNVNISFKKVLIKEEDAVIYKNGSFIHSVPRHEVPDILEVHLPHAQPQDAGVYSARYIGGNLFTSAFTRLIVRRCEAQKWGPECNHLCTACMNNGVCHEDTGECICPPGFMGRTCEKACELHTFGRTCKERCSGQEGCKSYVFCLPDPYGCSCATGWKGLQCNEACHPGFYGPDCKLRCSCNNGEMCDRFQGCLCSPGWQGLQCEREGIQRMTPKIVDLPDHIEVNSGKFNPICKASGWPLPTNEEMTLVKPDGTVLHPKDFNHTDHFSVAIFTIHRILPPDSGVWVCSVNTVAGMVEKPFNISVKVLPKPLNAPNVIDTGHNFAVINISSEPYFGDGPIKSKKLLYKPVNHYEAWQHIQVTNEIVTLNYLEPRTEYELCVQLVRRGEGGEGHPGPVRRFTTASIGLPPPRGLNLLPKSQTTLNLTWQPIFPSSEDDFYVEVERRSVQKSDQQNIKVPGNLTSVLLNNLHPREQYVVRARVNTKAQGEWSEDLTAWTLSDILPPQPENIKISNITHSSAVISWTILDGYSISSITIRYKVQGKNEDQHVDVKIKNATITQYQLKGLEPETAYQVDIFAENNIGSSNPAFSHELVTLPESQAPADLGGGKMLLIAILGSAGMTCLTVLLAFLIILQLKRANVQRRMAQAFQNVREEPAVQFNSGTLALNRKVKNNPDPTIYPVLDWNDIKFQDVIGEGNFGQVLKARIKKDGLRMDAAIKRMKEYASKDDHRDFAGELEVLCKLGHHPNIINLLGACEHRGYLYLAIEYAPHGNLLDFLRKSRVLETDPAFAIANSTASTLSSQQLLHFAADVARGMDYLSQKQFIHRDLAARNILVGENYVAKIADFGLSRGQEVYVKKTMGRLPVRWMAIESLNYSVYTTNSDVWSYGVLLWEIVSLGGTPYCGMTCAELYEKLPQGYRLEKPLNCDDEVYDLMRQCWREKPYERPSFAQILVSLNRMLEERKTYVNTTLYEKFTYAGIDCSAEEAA

[11] = target: Non-receptor tyrosine-protein kinase TYK2 (Homo sapiens, UniProt P29597); experiment: Inhibition of TYK2 (unknown origin) in presence of [gamma-33P]ATP
Chain of Non-receptor tyrosine-protein kinase TYK2 (P29597 whole entry): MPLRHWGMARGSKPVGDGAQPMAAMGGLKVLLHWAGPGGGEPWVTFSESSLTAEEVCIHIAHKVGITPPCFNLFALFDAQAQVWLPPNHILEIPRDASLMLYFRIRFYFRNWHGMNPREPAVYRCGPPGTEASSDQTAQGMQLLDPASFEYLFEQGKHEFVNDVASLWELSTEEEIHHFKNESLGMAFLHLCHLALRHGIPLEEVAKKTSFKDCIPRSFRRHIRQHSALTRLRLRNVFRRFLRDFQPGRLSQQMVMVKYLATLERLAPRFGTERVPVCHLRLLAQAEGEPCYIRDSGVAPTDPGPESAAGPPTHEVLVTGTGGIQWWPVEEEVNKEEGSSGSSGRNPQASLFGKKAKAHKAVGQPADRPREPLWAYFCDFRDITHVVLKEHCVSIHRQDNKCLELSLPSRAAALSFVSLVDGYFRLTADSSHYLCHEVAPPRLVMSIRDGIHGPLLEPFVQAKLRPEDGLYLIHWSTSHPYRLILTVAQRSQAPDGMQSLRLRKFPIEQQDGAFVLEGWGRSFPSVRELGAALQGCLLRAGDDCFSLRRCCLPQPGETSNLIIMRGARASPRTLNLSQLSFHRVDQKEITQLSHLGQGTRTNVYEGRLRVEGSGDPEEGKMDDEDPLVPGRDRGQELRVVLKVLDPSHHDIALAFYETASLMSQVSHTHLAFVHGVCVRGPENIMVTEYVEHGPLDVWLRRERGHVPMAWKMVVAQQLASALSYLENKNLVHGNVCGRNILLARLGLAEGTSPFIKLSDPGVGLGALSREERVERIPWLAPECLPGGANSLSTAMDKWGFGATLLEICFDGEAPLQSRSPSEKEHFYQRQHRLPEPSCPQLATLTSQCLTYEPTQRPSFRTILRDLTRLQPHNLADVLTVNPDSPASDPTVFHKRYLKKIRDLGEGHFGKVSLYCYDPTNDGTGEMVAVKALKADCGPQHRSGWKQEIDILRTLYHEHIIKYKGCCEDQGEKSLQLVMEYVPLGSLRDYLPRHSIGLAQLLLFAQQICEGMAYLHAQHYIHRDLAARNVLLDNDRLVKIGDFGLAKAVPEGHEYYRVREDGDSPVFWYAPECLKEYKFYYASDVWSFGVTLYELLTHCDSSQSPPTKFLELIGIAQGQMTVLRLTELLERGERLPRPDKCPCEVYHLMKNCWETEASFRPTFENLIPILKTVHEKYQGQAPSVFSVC

[12] = Antiproliferative activity against human Lovo/DX cells assessed as inhibition of cell growth incubated for 72 hrs by cell-titer glo assay; type: functional, cell-based; method in brief: as §1
[13] = target: Vascular endothelial growth factor receptor 3 (Homo sapiens, UniProt P35916); experiment: Inhibition of VEGFR3 (unknown origin) in presence of [gamma-33P]ATP
NCI-H1975 = experiment: Antiproliferative activity against human NCI-H1975 cells assessed as inhibition of cell growth incubated for 72 hrs by cell-titer glo assay; type: functional, cell-based; conditions: NCI-H1975, 72 h; method in brief: as §2
SW1417 = experiment: Antiproliferative activity against human SW1417 cells assessed as inhibition of cell growth incubated for 72 hrs by cell-titer glo assay; type: functional, cell-based; conditions: SW1417, 72 h
[14] = test system: Angiopoietin-1 receptor (Homo sapiens), Q02763 [R849W]; experiment: Inhibition of N-terminal His6-tagged recombinant human Tie2 (771 to end residues) R849W mutant expressed in baculovirus infected Sf21 cells assessed as residual activity at 0.1 uM relative to control
[15] = target: Ribosomal protein S6 kinase beta-1 (Homo sapiens) (UniProt P23443); experiment: Inhibition of N-terminal His6-tagged recombinant p70S6K (1 to 421 residues) (unknown origin) expressed in baculovirus infected Sf21 cells assessed as residual activity at 1 uM relative to control
Chain of Ribosomal protein S6 kinase beta-1 (Homo sapiens) (P23443 whole entry, looked up, the tested form may be a part): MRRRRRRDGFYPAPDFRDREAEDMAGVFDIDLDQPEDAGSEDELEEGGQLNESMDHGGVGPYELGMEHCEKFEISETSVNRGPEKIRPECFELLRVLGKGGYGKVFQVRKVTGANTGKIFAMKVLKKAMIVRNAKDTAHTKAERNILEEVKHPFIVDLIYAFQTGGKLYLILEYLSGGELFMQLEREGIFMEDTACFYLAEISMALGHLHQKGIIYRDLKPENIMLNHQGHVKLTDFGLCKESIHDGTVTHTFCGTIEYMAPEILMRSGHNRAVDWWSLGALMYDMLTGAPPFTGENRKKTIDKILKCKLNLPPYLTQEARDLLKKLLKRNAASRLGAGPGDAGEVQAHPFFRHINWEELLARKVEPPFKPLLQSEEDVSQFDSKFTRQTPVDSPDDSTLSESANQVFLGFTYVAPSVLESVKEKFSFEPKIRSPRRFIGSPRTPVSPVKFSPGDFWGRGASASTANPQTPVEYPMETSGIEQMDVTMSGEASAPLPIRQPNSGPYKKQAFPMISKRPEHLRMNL

NHDF = experiment: Cytotoxicity against human NHDF cells assessed as reduction in cell number at 0.5 to 1 uM incubated for 8 hrs followed by compound washout and measured after 24 to 48 hrs by cell titer glow assay; type: toxicity, cell-based; conditions: dose 0.5-1 µM
DU-4475 = experiment: Antiproliferative activity against human DU-4475 cells assessed as inhibition of cell growth incubated for 72 hrs by cell-titer glo assay; type: functional, cell-based; conditions: DU-4475, 72 h
Method in brief: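 Cells seeded 10,000–30,000/cm² (adherent) or 100,000/mL (suspension) in medium with 10% fetal calf serum; after 24 h treated in duplicate with serial dilutions for 72 h. Viable cells read by CellTiter-Glo luminescence; IC50 from sigmoidal fit; at least two independent experiments.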

NCI-H146 = experiment: Antiproliferative activity against human NCI-H146 cells assessed as inhibition of cell growth incubated for 72 hrs by cell-titer glo assay; type: functional, cell-based; conditions: NCI-H146, 72 h; method in brief: as §2
U2OS [16] = experiment: Induction of cell death in human U2OS cells assessed as reduced cell number at 1 uM by time lapse microscopy analysis; type: functional, cell-based; conditions: time lower […], time upper 48.0 hrs, TDE = time-dependent effect
[17] = target: Mitogen-activated protein kinase kinase kinase 5 (Homo sapiens) (UniProt Q99683); experiment: Inhibition of N-Terminal GST and C-terminal His6-tagged recombinant human ASK1 (649 to 946 residues) expressed in E. coli cell assessed as residual activity at 0.1 uM relative to control
SW-403 = experiment: Antiproliferative activity against human SW403 cells assessed as inhibition of cell growth incubated for 72 hrs by cell-titer glo assay; type: functional, cell-based; conditions: SW-403, 72 h
U2OS [18] = experiment: Effect on cell morphology in human U2OS cells expressing GFP/alpha-tubulin fusion protein assessed as misaligned chromosomes […] at 1 uM incubated for 24 hrs by laser scanning confocal microscopy analysis; type: functional, cell-based
[19] = target: Cytoplasmic tyrosine-protein kinase BMX (Homo sapiens) (UniProt P51813); experiment: Inhibition of recombinant human Bmx assessed as residual activity at 1 uM relative to control

Compound: CN1CCN(c2ccc(OC(F)(F)F)c(Nc3ncc4c(n3)-c3c(c(C(N)=O)nn3CCO)CC4)c2)CC1 [ONVANSERTIB]
- Activity (A2780): Active
- IC50 [1]: 32 nM
- Activity [2]: 90%
- Activity [3]: 113%
- Cmax [4]: 4.2 µM
- Activity [5]: 71%
- half-life [6]: 3.9 h
- Activity [7]: 85%
- IC50 (U-87 MG): 991 nM
- IC50 (MeWo): 237 nM
- Activity [8]: 146%
- Activity [9]: 89%
- Activity [10]: 114%
- IC50 [11]: > 10000 nM
- IC50 [12]: 1720 nM
- IC50 [13]: > 10000 nM
- IC50 (NCI-H1975): 398 nM
- IC50 (SW1417): 606 nM
- Activity [14]: 74%
- Activity [15]: 76%
- Activity (NHDF): Toxic
- IC50 (DU-4475): 47 nM
- IC50 (NCI-H146): 339 nM
- Activity (U2OS [16]): Tde
- Activity [17]: 123%
- IC50 (SW-403): 46 nM
- Activity (U2OS [18]): Active
- Activity [19]: 85%
